This note sets out measurements from ChEMBL document CHEMBL1134368, “Alpha(2) adrenoceptor agonists as potential analgesic agents. 3. Imidazolylmethylthiophenes” (J Med Chem, 2001).

Active and inactive are the calls of the source. The rule behind the calls is not given here.

In assay [1] the test system is Rattus norvegicus. Nature of the assay: In vivo antinociceptive activity was determined using in Rat abdominal irritant test(RAIT) assay; IA=inactive. It is filed as functional, organism-based. To be noted: Abdomen.
Assay [2] has as its system Mus musculus. Nature of the assay: In vivo antinociceptive activity was determined by mouse abdominal irritant test (MAIT) in male pathogen free albino CD-1 mice. The arrangement: concentration or dose not given beside the values. The assay is classed as functional, Abdomen. The method in brief:
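Mice were dosed orally by gavage at several doses, with vehicle controls. Acetylcholine bromide was given at 5.5 mg/kg ip at set intervals later, and writhing was observed. Percent antinociception was calculated per dose from responders per group. ED50 and 95% confidence limits came from Litchfield-Wilcoxon probit analysis with a chi-square linearity test.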

In assay [3] the test system is Mus musculus. Nature of the assay: In vivo antinociceptive activity was determined by Mouse abdominal irritant test (MAIT)in male pathogen free albino CD-1 mice at 30 mg/kg. The assay is classed as functional. To be noted: Abdomen. In short, it runs like this:
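Compound or vehicle was given to mice by oral gavage at 30 mg/kg. After set intervals, acetylcholine bromide was injected at 5.5 mg/kg ip. Percent inhibition was the percentage of responders per group.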

Assay [4] relates to Rattus norvegicus. Description: In vivo antinociceptive activity was determined using in rat abdominal irritant test (RAIT) assay. The note with it: Abdomen. It is filed as functional.
The species named for assay [5] is Rattus norvegicus. Description: QT interval was determined during cardiovascular test in normotensive male albino Long-Evans rat; delta QT. It is filed as functional, Heart.
Assay [6] is filed under the species Rattus norvegicus. Description: QT interval was determined during cardiovascular test in normotensive male albino Long-Evans rat. It is filed as functional, Heart. The arrangement: concentration or dose not given beside the values.
Assay [7] concerns the target Adrenergic receptor alpha-2 (Rattus norvegicus) (UniProt P22086+P19328+P22909). Nature of the assay: compounds were tested for agonistic activity in Alpha2 Adrenoceptor in Rat abdominal irritant test (RAIT). To be noted: Abdomen. It is filed as functional.
Assay [8] concerns the target T1, Alpha-2C adrenergic receptor (Rattus norvegicus, UniProt P22086).
T1 sequence (P22086 whole entry): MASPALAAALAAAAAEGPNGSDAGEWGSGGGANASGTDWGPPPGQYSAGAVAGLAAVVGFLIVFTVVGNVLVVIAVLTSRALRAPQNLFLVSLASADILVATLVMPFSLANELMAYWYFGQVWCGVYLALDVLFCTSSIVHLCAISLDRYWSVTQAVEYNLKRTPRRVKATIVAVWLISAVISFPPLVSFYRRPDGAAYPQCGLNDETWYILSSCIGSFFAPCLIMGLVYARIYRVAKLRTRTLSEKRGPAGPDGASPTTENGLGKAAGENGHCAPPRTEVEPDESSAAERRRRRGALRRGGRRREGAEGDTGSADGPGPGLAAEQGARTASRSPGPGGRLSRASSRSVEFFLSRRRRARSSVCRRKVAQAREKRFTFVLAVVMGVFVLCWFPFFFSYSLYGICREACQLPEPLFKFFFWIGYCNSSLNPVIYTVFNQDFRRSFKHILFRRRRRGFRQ
Description: In vitro binding affinity against alpha-2C adrenergic receptor of male Wistar rat.

For assay [9], the species on record is Rattus norvegicus. Nature of the assay: QT interval was determined during cardiovascular test in normotensive male albino Long-Evans rat;delta QT. It is filed as functional, Heart.

Adrenergic receptor alpha-2 (Rattus norvegicus), sequence (P19328 whole entry, looked up, one chain of several): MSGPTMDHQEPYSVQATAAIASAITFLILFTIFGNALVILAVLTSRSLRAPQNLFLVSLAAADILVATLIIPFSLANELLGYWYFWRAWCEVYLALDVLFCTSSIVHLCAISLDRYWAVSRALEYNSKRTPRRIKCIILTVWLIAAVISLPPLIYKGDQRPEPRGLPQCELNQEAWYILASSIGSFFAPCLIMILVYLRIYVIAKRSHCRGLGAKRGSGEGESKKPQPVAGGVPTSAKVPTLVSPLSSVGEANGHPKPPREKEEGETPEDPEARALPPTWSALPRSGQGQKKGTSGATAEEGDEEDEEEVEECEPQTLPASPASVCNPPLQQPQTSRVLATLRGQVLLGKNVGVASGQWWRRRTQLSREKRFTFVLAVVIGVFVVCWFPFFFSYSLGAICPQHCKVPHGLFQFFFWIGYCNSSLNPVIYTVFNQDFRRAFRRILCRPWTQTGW
Adrenergic receptor alpha-2 (Rattus norvegicus), sequence (P22909 whole entry, looked up, one chain of several): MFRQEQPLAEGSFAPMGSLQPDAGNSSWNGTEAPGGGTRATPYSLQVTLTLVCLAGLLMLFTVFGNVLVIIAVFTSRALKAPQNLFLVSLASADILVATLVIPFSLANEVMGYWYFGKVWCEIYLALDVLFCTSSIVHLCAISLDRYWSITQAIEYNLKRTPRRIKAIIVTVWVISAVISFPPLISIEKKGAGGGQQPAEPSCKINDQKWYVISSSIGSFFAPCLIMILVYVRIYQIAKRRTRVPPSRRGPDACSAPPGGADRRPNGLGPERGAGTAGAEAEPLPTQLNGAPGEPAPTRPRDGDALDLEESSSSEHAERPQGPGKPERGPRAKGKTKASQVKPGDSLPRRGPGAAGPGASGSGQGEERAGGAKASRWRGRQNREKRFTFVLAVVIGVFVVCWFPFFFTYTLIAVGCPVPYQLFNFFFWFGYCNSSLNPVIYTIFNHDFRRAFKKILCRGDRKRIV

For `CCC(c1c[nH]cn1)c1sccc1C.O=C(O)/C=C/C(=O)O` (stereo not given), the IA result in the assay with Rattus norvegicus [1] is “inactive”. In the assay with Mus musculus [2], this compound came in with an Inhibition of 100%. `Cc1csc(C(C)c2c[nH]cn2)c1C` (stereo not given): in the assay with Rattus norvegicus [1], the IA entry is “inactive”. Regarding `Cc1ccsc1Cc1c[nH]cn1.Cl`, in the assay with Mus musculus [3], the inhibition in vivo at 30 mg/kg came out at 100%. Also, the ED50 in the assay on Rattus norvegicus [4] was 0.87 mg/kg. The same compound displayed an Activity in the assay listed under Rattus norvegicus [5] of 22%. As to `Cc1sccc1C(C)c1c[nH]cn1.O=C(O)/C=C/C(=O)O` (stereo not given), the ED50 in the assay on Rattus norvegicus [4] was 1.6 mg/kg. For the same compound, in the assay with Mus musculus [2], the Inhibition was found to be 100%. In the assay with Mus musculus [2], `CC(c1c[nH]cn1)c1scc(Br)c1Br.O=C(O)/C=C/C(=O)O` (stereo not given) displayed an Inhibition of 80%.

Turning to `CC(C)c1cc(Cc2c[nH]cn2)c(C(C)C)s1.O=C(O)/C=C/C(=O)O`, the Inhibition in the assay on Mus musculus [2] came to 40%. Consider `Cc1cscc1Cc1c[nH]cn1.O=C(O)/C=C/C(=O)O`, for which, in the assay on Rattus norvegicus [4], it took a dose of 0.35 mg/kg to reach the 50% effect level (ED50). This compound also gave an Inhibition with Mus musculus [2] of 100%. This compound also came in with an Activity in the assay listed under Rattus norvegicus [6] of 34%. In turn, `O=C(O)/C=C/C(=O)O.c1nc(Cc2ccsc2)c[nH]1` returned an ED50 in the assay on Rattus norvegicus [4] of 0.97 mg/kg. In the assay with Mus musculus [2], this compound registered an Inhibition of 100%. Taken in the same sequence, the figures for `CC(c1c[nH]cn1)c1cscc1Br.O=C(O)/C=C/C(=O)O` (stereo not given) were 0.31 mg/kg and 100%. Consider `CCc1cscc1Cc1c[nH]cn1.O=C(O)/C=C/C(=O)O`, for which it took a dose of 0.32 mg/kg to reach the 50% effect level in the assay on Rattus norvegicus [4] (ED50). The same compound registered an Inhibition in the assay with Mus musculus [2] of 100%. For the same compound, in the assay filed under Rattus norvegicus [6], the Activity is recorded as 48%.

`Brc1sccc1Cc1c[nH]cn1.O=C(O)/C=C/C(=O)O`: the ED50 in assay [7] turned out to be 1.1 mg/kg. The compound also returned an Inhibition in the assay with Mus musculus [2] of 100%. In the case of `Brc1csc(Cc2c[nH]cn2)c1.Cl`, the affinity in [8], expressed as Ki, was 1.4 nM. The compound further had an ED50 in the assay with Rattus norvegicus [4] of 5.2 mg/kg. The compound further gave an Inhibition in the assay on Mus musculus [2] of 80%. On to `Brc1cscc1Cc1c[nH]cn1.O=C(O)/C=C/C(=O)O`, for which the ED50 with Rattus norvegicus [4] turned out to be 0.38 mg/kg. The compound further had an Inhibition in the assay with Mus musculus [2] of 100%. In the assay listed under Rattus norvegicus [6], the Activity was 11%. In the assay with Rattus norvegicus [4], `COC(c1c[nH]cn1)c1cscc1Br.O=C(O)/C=C/C(=O)O` (stereo not given) registered an ED50 of 3.6 mg/kg. In the assay on Mus musculus [2], the Inhibition is reported as 100%. `Cc1csc(C)c1Cc1c[nH]cn1.O=C(O)/C=C/C(=O)O` registered an Inhibition with Mus musculus [2] of 100%. Consider `CCc1cc(Cc2c[nH]cn2)c(CC)s1.O=C(O)/C=C/C(=O)O`, for which the ED50 with Rattus norvegicus [4] is 0.31 mg/kg. In the assay with Mus musculus [2], this compound returned an Inhibition of 100%. Taken in the same sequence, the figures for `Cc1sccc1Cc1c[nH]cn1.O=C(O)/C=C/C(=O)O` were 0.89 mg/kg and 100%. Compound `c1csc(Cc2c[nH]cn2)c1` had an inhibition in vivo at 30 mg/kg with Mus musculus [3] of 60%. For `CCC(c1c[nH]cn1)c1cscc1C.O=C(O)/C=C/C(=O)O` (stereo not given), in the assay on Rattus norvegicus [4], the ED50 was found to be 2.6 mg/kg. In the assay with Mus musculus [2], this compound yielded an Inhibition of 100%. Turning to `Cl.c1ccc2sc(Cc3c[nH]cn3)cc2c1`, in the assay on Mus musculus [2], the Inhibition is recorded as 20%. In the assay with Rattus norvegicus [4], `Cc1cc(Cc2c[nH]cn2)c(C)s1.O=C(O)/C=C/C(=O)O` yielded an ED50 of 0.9 mg/kg. The compound further yielded an Inhibition in the assay on Mus musculus [2] of 100%. The compound `Brc1csc(Cc2c[nH]cn2)c1Br.Cl` came in with an ED50 with Rattus norvegicus [4] of 7.1 mg/kg. In the assay with Mus musculus [2], the Inhibition came to 93%. In the assay on Mus musculus [2], `Cl.c1nc(Cc2cc3c(s2)CCCC3)c[nH]1` displayed an Inhibition of 7%.

In turn, `COC(c1c[nH]cn1)c1cscc1C.O=C(O)/C=C/C(=O)O` (stereo not given) yielded an ED50 with Rattus norvegicus [4] of 4.4 mg/kg. The Inhibition in the assay with Mus musculus [2] is listed as 100%.

In the assay on Mus musculus [2], `COC(c1c[nH]cn1)c1sccc1Br.O=C(O)/C=C/C(=O)O` (stereo not given) registered an Inhibition of 53%. In the assay on Rattus norvegicus [4], `CCc1sccc1Cc1c[nH]cn1.O=C(O)/C=C/C(=O)O` came in with an ED50 of 0.27 mg/kg. The compound also came in with an Inhibition with Mus musculus [2] of 100%. Besides, the Activity in the assay filed under Rattus norvegicus [6] worked out at 28%.

Consider `Clc1cc(Cc2c[nH]cn2)c(Cl)s1.O=C(O)/C=C/C(=O)O`, for which it took a dose of 3.2 mg/kg to reach the 50% effect level in the assay on Rattus norvegicus [4] (ED50). The compound further registered an Inhibition in the assay with Mus musculus [2] of 100%. For the compound `CCc1cscc1C(C)c1c[nH]cn1.O=C(O)/C=C/C(=O)O` (stereo not given), in the assay on Rattus norvegicus [4], the ED50 is 0.48 mg/kg. Moreover, in the assay on Mus musculus [2], the Inhibition was 100%. Further, the Activity in the assay listed under Rattus norvegicus [6] is reported as 32%. In the assay with Rattus norvegicus [4], `Cc1cscc1C(C)c1c[nH]cn1.O=C(O)/C=C/C(=O)O` (stereo not given) yielded an ED50 of 0.27 mg/kg. This compound also came in with an Inhibition with Mus musculus [2] of 100%. `Cc1csc(Cc2c[nH]cn2)c1C.Cl`: testing at 30 mg/kg in the assay on Mus musculus [3] gave an inhibition in vivo of 100%. The compound further had an ED50 in the assay on Rattus norvegicus [4] of 4.7 mg/kg. `Cc1ccsc1C(C)c1c[nH]cn1` (single isomer, unassigned; (+)) displayed an ED50 in the assay with Rattus norvegicus [4] of 1.18 mg/kg. In the assay filed under Rattus norvegicus [5], this compound yielded an Activity of 24%. Turning to `Cc1ccsc1C1(c2c[nH]cn2)CC1.O=C(O)/C=C/C(=O)O`, the Inhibition with Mus musculus [2] came out at 40%. Turning to `O=C(O)/C=C/C(=O)O.c1ccc2c(Cc3c[nH]cn3)csc2c1`, the 50% effect level in the assay with Rattus norvegicus [4] (ED50) was put at a dose of 0.44 mg/kg. This compound had an Inhibition in the assay with Mus musculus [2] of 0.441%.

As to `CC(c1c[nH]cn1)c1sccc1Br` (stereo not given), in the assay filed under Rattus norvegicus [9], the Activity is listed as 23%. In the assay on Rattus norvegicus [4], this compound gave an ED50 of 0.97 mg/kg. For the compound `Cc1ccc(Cc2c[nH]cn2)s1`, the inhibition in vivo at 30 mg/kg with Mus musculus [3] was 33%. In the assay on Rattus norvegicus [4], `Cc1ccsc1C(C)c1c[nH]cn1.Cl` (stereo not given) yielded an ED50 of 2.2 mg/kg. In addition, the Inhibition with Mus musculus [2] came to 100%. The compound `Brc1ccsc1Cc1c[nH]cn1.Cl` showed an inhibition in vivo at 30 mg/kg in the assay with Mus musculus [3] of 100%. The compound further showed an ED50 with Rattus norvegicus [4] of 2 mg/kg.

In the assay with Rattus norvegicus [4], `Cc1cccc([C@H](C)c2c[nH]cn2)c1C` [DEXMEDETOMIDINE] gave an ED50 of 0.12 mg/kg. `CC(c1c[nH]cn1)c1cscc1Br` (stereo not given) gave an Activity in the assay filed under Rattus norvegicus [5] of 20%. For the compound `CC(c1c[nH]cn1)c1sccc1Br.Cl` (stereo not given), in the assay with Rattus norvegicus [4], it took a dose of 0.97 mg/kg to reach the 50% effect level (ED50). In the assay on Mus musculus [2], this compound showed an Inhibition of 100%.
